In ChEMBL document CHEMBL4834401, “Structure-Activity Relationship Studies of Coumarin-like Diacid Derivatives as Human G Protein-Coupled Receptor-35 (hGPR35) Agonists and a Consequent New Design Principle” (J Med Chem, 2021) one finds EC50, IC50 and Activity data, which are given here for 15 compounds.

The source made the active and inactive calls. The calls are words filed in the database; no cut-off is given here.

Assay [1] deals with T1, G-protein coupled receptor 35 (Homo sapiens, UniProt Q9HC97). The assay is described as follows: Agonist activity at human GPR35 receptor expressed in HT-29 cells assessed as dynamic mass redistribution response by DMR assay. In kind it is functional, cell-based.
T1 sequence (Q9HC97 whole entry): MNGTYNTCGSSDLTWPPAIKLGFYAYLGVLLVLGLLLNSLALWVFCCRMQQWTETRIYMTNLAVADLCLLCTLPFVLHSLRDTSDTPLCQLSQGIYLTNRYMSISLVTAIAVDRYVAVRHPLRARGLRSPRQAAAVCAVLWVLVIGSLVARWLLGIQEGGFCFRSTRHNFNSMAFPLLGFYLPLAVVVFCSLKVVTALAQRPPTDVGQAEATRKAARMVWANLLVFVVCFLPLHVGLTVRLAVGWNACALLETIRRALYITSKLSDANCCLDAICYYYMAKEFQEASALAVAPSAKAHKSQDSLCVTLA
Assay [2] deals with T1, G-protein coupled receptor 35. The assay is described as follows: Agonist activity at human GPR35 receptor expressed in HT-29 cells assessed as desensitization of zaprinast-induced DMR response preincubated for 1 hr followed by zaprinast stimulation by DMR desensitization assay. In kind it is functional, cell-based.
Assay [3] has the same target. The assay is described as follows: Agonist activity at human GPR35 receptor expressed in HT-29 cells assessed as reduction in dynamic mass redistribution response in presence of GPR35 antagonist ML-145 by DMR assay. In kind it is functional, cell-based.
The target is the same in assay [4]. Briefly: Agonist activity at human GPR35 receptor expressed in CHO-K1 cells assessed as dynamic mass redistribution response by DMR assay. In kind it is functional, cell-based.
Assay [5] has the same target. Briefly: Agonist activity at human GPR35 receptor expressed in CHO-K1 cells assessed as desensitization of zaprinast-induced DMR response preincubated for 1 hr followed by zaprinast stimulation by DMR desensitization assay. The format is functional, cell-based.
The target in assay [6] is Muscarinic acetylcholine receptor M3 (Homo sapiens) (UniProt P20309). The assay is described as follows: Agonist activity at muscarinic M3 receptor (unknown origin) at 1 uM. In kind it is functional. The method in brief:
(§1)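 Each receptor was expressed separately in its own cell line, and compounds were added at 1 μM. Cells were seeded on biosensor plates and grown overnight to a confluent monolayer. They were then washed, kept in Hank's balanced salt solution, and equilibrated 1 h in the reader. After a 2 min baseline, the label-free dynamic mass redistribution (DMR) response was recorded immediately after compound addition.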

In assay [7] the target is D(2) dopamine receptor (Homo sapiens) (UniProt P14416). The assay is described as follows: Agonist activity at dopamine D2 receptor (unknown origin) at 1 uM. The format is functional. The essentials: as §1
Chain of D(2) dopamine receptor (Homo sapiens) (P14416 whole entry): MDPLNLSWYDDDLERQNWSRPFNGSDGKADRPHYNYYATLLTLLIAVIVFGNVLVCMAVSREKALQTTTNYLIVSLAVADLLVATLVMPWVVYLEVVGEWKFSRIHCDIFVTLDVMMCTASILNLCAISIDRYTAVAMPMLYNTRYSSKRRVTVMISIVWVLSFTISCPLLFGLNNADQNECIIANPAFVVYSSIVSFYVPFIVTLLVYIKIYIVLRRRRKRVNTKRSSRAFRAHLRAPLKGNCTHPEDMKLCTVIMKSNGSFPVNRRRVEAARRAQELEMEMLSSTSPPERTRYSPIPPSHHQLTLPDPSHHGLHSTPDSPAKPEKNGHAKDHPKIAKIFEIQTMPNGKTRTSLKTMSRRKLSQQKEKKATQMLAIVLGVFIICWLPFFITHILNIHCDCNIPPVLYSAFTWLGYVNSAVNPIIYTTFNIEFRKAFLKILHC
Assay [8] concerns the target Mu-type opioid receptor (Homo sapiens) (UniProt P35372). Briefly: Agonist activity at mu-opioid receptor (unknown origin) at 1 uM. The format is functional. The method in brief:
as §1

The target in assay [9] is T2, Free fatty acid receptor 4 (Homo sapiens) (UniProt Q5NUL3).
T2 sequence (whole entry): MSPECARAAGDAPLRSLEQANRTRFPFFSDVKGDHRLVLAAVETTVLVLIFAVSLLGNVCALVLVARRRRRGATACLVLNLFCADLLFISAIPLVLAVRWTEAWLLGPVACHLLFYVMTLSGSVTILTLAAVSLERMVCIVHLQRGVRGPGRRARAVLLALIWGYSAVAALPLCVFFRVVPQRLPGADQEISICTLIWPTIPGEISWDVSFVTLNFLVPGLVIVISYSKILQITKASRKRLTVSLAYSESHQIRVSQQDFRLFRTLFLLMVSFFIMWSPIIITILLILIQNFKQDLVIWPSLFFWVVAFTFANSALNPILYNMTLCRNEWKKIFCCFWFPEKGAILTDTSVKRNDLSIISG
Briefly: Agonist activity at FFA4 receptor (unknown origin) at 1 uM. The format is functional. The method in brief: as §1

Assay [10] deals with Histamine H1 receptor (Homo sapiens) (UniProt P35367). The assay is described as follows: Agonist activity at histamine H1 receptor receptor (unknown origin) at 1 uM.
Chain of Histamine H1 receptor (Homo sapiens) (P35367 whole entry, looked up): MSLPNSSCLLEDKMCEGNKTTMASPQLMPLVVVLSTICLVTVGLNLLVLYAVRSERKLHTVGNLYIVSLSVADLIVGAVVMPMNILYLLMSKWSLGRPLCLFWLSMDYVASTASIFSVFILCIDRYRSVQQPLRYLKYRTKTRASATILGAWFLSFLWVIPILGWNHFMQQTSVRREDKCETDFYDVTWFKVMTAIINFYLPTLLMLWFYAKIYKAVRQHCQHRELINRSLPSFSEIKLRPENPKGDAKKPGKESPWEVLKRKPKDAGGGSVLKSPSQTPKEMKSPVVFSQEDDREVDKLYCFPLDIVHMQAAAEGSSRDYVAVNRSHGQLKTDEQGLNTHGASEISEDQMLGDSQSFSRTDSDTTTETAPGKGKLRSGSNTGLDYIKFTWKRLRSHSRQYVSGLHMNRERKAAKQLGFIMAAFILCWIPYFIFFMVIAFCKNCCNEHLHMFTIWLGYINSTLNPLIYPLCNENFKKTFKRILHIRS
Assay [11] addresses T1, G-protein coupled receptor 35. The assay is described as follows: Agonist activity at human GPR35 receptor expressed in HEK293T cells co-expressing beta-arrestin2 assessed as induction of beta-arrestin2 recruitment by BRET assay. The format is functional, cell-based.

Chain of Muscarinic acetylcholine receptor M3 (Homo sapiens) (P20309 whole entry, looked up): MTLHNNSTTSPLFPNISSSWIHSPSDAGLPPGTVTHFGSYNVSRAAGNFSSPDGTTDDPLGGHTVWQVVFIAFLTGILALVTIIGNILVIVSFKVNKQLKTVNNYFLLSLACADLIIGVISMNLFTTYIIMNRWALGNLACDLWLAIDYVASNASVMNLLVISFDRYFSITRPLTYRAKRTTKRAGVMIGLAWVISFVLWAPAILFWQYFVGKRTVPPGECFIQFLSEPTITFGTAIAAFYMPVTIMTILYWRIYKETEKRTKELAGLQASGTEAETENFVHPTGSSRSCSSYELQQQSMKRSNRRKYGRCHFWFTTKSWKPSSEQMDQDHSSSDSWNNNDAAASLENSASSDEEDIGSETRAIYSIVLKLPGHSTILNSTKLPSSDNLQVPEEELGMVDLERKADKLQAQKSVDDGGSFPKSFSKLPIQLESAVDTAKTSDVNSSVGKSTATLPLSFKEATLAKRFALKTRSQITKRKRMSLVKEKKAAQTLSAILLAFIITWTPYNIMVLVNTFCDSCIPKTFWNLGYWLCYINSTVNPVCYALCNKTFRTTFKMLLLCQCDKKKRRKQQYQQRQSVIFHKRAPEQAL
Chain of Mu-type opioid receptor (Homo sapiens) (P35372 whole entry): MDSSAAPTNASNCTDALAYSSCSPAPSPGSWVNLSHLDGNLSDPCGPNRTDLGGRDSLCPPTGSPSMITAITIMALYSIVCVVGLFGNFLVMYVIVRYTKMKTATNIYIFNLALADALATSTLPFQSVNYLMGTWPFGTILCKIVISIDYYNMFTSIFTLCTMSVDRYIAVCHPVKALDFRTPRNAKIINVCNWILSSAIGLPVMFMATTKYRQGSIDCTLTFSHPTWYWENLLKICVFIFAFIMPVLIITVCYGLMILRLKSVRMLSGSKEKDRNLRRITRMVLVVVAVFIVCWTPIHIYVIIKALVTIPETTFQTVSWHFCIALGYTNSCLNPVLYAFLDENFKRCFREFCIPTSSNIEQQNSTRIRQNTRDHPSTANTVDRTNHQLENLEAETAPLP

With `COc1ccc(-c2cc3cc(C(=O)O)c(=O)oc3c3cc(C(=O)O)c(=O)oc23)cc1`, the EC50 came out at 20 nM in [1] and 6.93 nM in [4]. In addition, the results for the IC50 in assay [2], in assay [3] and in assay [5] were 7 nM, 470 nM and 2.45 nM, respectively. Besides, the result in assay [6], in assay [7], in [8], in [9] and in [10] was inactive.
Take `COc1cccc(-c2cc3cc(C(=O)O)c(=O)oc3cc2O)c1`: the 50% effective concentration (EC50) in [1] came to 1600 nM. The IC50 in assay [2] is 1380 nM; in assay [3], 2260 nM.
Take `Cc1c2[nH]c(C(=O)O)cc(=O)c2cc2c(=O)cc(C(=O)O)[nH]c12`: the 50% effective concentration (EC50) in [1] came out at 8 nM; in assay [4], 1.08 nM. Further, the values for the half-inhibitory concentration (IC50) in assay [2], in assay [3] and in assay [5] were 2 nM, 789 nM and 0.74 nM, respectively. Besides, the outcome in assay [6], in [7], in assay [8], in assay [9] and in [10] was inactive.
For the compound `O=C(O)c1cc2c(oc1=O)c(Br)cc1cc(-c3nnn[nH]3)c(=O)oc12`, the EC50 in [1] is 18 nM; in assay [4], 25.9 nM. Moreover, the 50% inhibitory concentration (IC50) in [2] was 18 nM; in assay [3] it was 830 nM; in assay [5] it was 15.9 nM. Further, the result in assay [6], in assay [7], in [8], in [9] and in assay [10] was inactive.
For the compound `COc1cccc(-c2cc3cc(C(=O)O)c(=O)oc3c3cc(C(=O)O)c(=O)oc23)c1`, the EC50 in [1] was found to be 15 nM. The half-inhibitory concentration (IC50) amounted to 3 nM in assay [2] and 170 nM in assay [3].
Taken in the same sequence, the figures for `COc1ccccc1-c1cc2cc(C(=O)O)c(=O)oc2cc1O` were 23900 nM, 17600 nM and 120 nM.
Consider `COc1cc(C(=O)O)nc2c(C)c3nc(C(=O)O)cc(OC)c3cc12`, for which the EC50 in assay [1] worked out at 100 nM; in [4], 8.13 nM. Moreover, the values for the IC50 in assay [2], in assay [3] and in assay [5] were 65 nM, 282 nM and 6.11 nM, respectively. In addition, the result in assay [6], in assay [7], in [8], in assay [9] and in assay [10] was inactive.
Consider `CCCOc1ccccc1-c1nc2[nH]nnc2c(=O)[nH]1`, for which the outcome in assay [7], in assay [8] and in [9] was inactive.
Turning to `O=C(O)c1cc2c(oc1=O)c(-c1ccc(F)cc1)cc1cc(C(=O)O)c(=O)oc12`, in assay [1], the EC50 was found to be 33 nM. Besides, in assay [3], the IC50 came to 1030 nM.
With `O=C(O)c1cc2cc(Br)c(O)cc2oc1=O`, the IC50 in assay [3] worked out at 130 nM.
For `O=C(O)c1cc2cc(-c3cccs3)c(O)cc2oc1=O`, the EC50 in [1] amounted to 2880 nM. In addition, the half-inhibitory concentration (IC50) stood at 1450 nM in [2] and 160 nM in assay [3].
`Cc1c2oc(=O)c(C(=O)O)cc2cc2cc(C(=O)O)c(=O)oc12`: the EC50 in assay [1] worked out at 140 nM. Moreover, the values for the IC50 in assay [2] and in assay [3] were 42 nM and 350 nM, respectively.
Taken in the same sequence, the figures for `O=C(O)c1cc(C(=O)O)c2c(n1)C(=O)C(=O)c1cc(C(=O)O)[nH]c1-2` [PYRROLOQUINOLINE QUINONE] were 71 nM, 30 nM and 582 nM.
As for `CCCCc1cc2c(=O)cc(C(=O)O)[nH]c2c2c(=O)cc(C(=O)O)[nH]c12` [BUFROLIN], the EC50 in assay [11] came to 13 nM.
For `Cc1c2nc(C(=O)O)cc(Cl)c2cc2c(Cl)cc(C(=O)O)nc12`, the EC50 in assay [1] came to 54 nM; in assay [4], 5.08 nM. Also, the IC50 amounted to 15 nM in assay [2], 2530 nM in assay [3] and 3.52 nM in assay [5]. The result in [6], in assay [7], in assay [8], in [9] and in [10] was inactive.
